Results as given in ChEMBL document CHEMBL1671867, “Novel polymyxin derivatives carrying only three positive charges are effective antibacterial agents” (Antimicrob Agents Chemother, 2008).
In brackets after ≈: the same amount, converted by molar mass. Bridge positions count the residues as written; N and C are the ends. Square brackets hold non-standard residues; d marks the D form. Peptide text beside a SMILES is read from it. * marks the point of attachment. Decanoyl = CCCCCCCCCC(=O)*; Octanoyl = CCCCCCCC(=O)*; Dab = NCC[C@H](N)C(=O)O; Abu = CC[C@H](N)C(=O)O

Columns and labels:
Escherichia coli [1] = experiment: Antibacterial activity against Escherichia coli IH3080 assessed as growth inhibition at 10 ug after 18 hrs by […]; assay type: functional
Escherichia coli [2] = experiment: Antibacterial activity against Escherichia coli IH3080 assessed as growth inhibition at 10 ug after 18 hrs by […] in presence of 1 ug/ml rifampin; assay type: functional
Enterobacter cloacae [3] = experiment: Antibacterial activity against Enterobacter cloacae by CLSI M7-A7 agar dilution method; assay type: functional
Serratia marcescens = experiment: Antibacterial activity against Serratia marcescens ATCC 8100 by CLSI M7-A7 agar dilution method; assay type: functional
Summary of the method: (§1)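 Agar dilution on Mueller-Hinton agar with test substance at 0.25 to 32 μg/ml in twofold steps. Spots of about 10^4 CFU applied with a multipoint inoculator.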

Enterobacter cloacae [4] = experiment: Antibacterial activity against Enterobacter cloacae ATCC 23355 by CLSI M7-A7 agar dilution method; assay type: functional
Escherichia coli [5] = experiment: Antibacterial activity against Escherichia coli by CLSI M7-A7 agar dilution method; assay type: functional; summary of the method: as §1
Enterobacter cloacae [6] = experiment: Antibacterial activity against Enterobacter cloacae CCUG52947 by CLSI M7-A7 agar dilution method; assay type: functional
Acinetobacter baumannii [7] = experiment: Antibacterial activity against Acinetobacter baumannii by CLSI M7-A7 agar dilution method; assay type: functional
Candida albicans = experiment: Antibacterial activity against Candida albicans ATCC 28366 by CLSI M7-A7 agar dilution method; assay type: functional
Escherichia coli [8] = experiment: Antibacterial activity against Escherichia coli SC 9253 by CLSI M7-A7 agar dilution method; assay type: functional; summary of the method: as §1
Escherichia coli [9] = experiment: Antibacterial activity against Escherichia coli SC 9252 by CLSI M7-A7 agar dilution method; assay type: functional
Escherichia coli [10] = experiment: Antibacterial activity against Escherichia coli ATCC […] by CLSI M7-A7 agar dilution method; assay type: functional
Klebsiella pneumoniae [11] = experiment: Antibacterial activity against Klebsiella pneumoniae by CLSI M7-A7 agar dilution method; assay type: functional; summary of the method: as §1
Klebsiella oxytoca [12] = experiment: Antibacterial activity against Klebsiella oxytoca CCUG51683 by CLSI M7-A7 agar dilution method; assay type: functional; summary of the method: as §1
Staphylococcus aureus = experiment: Antibacterial activity against Staphylococcus aureus ATCC 25923 by CLSI M7-A7 agar dilution method; assay type: functional; summary of the method: as §1
Citrobacter freundii = experiment: Antibacterial activity against Citrobacter freundii ATCC 8090 by CLSI M7-A7 agar dilution method; assay type: functional
Klebsiella oxytoca [13] = experiment: Antibacterial activity against Klebsiella oxytoca ATCC 13182 by CLSI M7-A7 agar dilution method; assay type: functional; summary of the method: as §1
Acinetobacter baumannii [14] = experiment: Antibacterial activity against Acinetobacter baumannii ATCC 19606 by CLSI M7-A7 agar dilution method; assay type: functional
Pseudomonas aeruginosa = experiment: Antibacterial activity against Pseudomonas aeruginosa ATCC 27853 by CLSI M7-A7 agar dilution method; assay type: functional; summary of the method: as §1
Klebsiella pneumoniae [15] = experiment: Antibacterial activity against Klebsiella pneumoniae CCUG45421 by CLSI M7-A7 agar dilution method; assay type: functional; summary of the method: as §1
Escherichia coli [16] = experiment: Antibacterial activity against Escherichia coli IH3080 by CLSI M7-A7 agar dilution method; assay type: functional
[17] = Inhibition of [3H]gentamicin binding to brush border membrane of renal cortex
Summary of the method: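 Brush border membrane vesicles prepared from male albino rat renal cortex by Mg2+-EGTA precipitation. Incubated with 20 μM [3H]gentamicin in 10 mM HEPES pH 7.5 with 300 mM mannitol, with or without compound, 60 min at 4°C. Then filtered, washed, and bound radioactivity counted by scintillation. IC50 fitted with the Hill equation.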

| Molecule | inhibition zone (IZ) (Escherichia coli [1]) | inhibition zone (IZ) (Escherichia coli [2]) [mm2] | also measured |
| --- | --- | --- | --- |
| CCCCCCCC(=O)N[C@H](C(=O)N[C@H](C)C(=O)N[C@H]1CCNC(=O)[C@H]([C@@H](C)O)NC(=O)[C@H](CCN)NC(=O)[C@H](CCN)NC(=O)[C@H]([C@@H](C)O)NC(=O)[C@H](Cc2ccccc2)NC(=O)[C@H](CCN)NC1=O)[C@@H](C)O | 60 mm2 | 230 |  |
| CCCCCCCC(=O)N[C@H](C(=O)N[C@@H](CO)C(=O)N[C@H]1CCNC(=O)[C@H]([C@@H](C)O)NC(=O)[C@H](CCN)NC(=O)[C@H](CCN)NC(=O)[C@H](CC(C)C)NC(=O)[C@H](Cc2ccccc2)NC(=O)[C@H](CCN)NC1=O)[C@@H](C)O | 80 mm2 | 230 |  |
| CCCCCCCC(=O)N[C@H](C)C(=O)N[C@H](C)C(=O)N[C@H]1CCNC(=O)[C@H]([C@@H](C)O)NC(=O)[C@H](CCN)NC(=O)[C@H](CCN)NC(=O)[C@H](CC(C)C)NC(=O)[C@H](Cc2ccccc2)NC(=O)[C@H](CCN)NC1=O | 0 mm2 | 200 |  |
| CCCCCCCC(=O)N[C@H](C(=O)N[C@H](CO)C(=O)N[C@H]1CCNC(=O)[C@H]([C@@H](C)O)NC(=O)[C@H](CCN)NC(=O)[C@H](CCN)NC(=O)[C@H]([C@@H](C)O)NC(=O)[C@H](Cc2ccccc2)NC(=O)[C@H](CCN)NC1=O)[C@@H](C)O | 172 mm2 | 190 |  |
| CCCCCCCC(=O)N[C@H](C(=O)N[C@@H](C(=O)N[C@H]1CCNC(=O)[C@H]([C@@H](C)O)NC(=O)[C@H](CCN)NC(=O)[C@H](CCN)NC(=O)[C@H]([C@@H](C)O)NC(=O)[C@H](Cc2ccccc2)NC(=O)[C@H](CCN)NC1=O)[C@@H](C)O)[C@@H](C)O | 200 mm2 | 250 |  |
| CCCCCCCC(=O)N[C@H](C(=O)N[C@H](C(=O)N[C@H](CO)C(=O)N[C@H]1CCNC(=O)[C@H]([C@@H](C)O)NC(=O)[C@H](CCN)NC(=O)[C@H](CCN)NC(=O)[C@H](CC(C)C)NC(=O)[C@H](Cc2ccccc2)NC(=O)[C@H](CCN)NC1=O)[C@@H](C)O)[C@@H](C)O | 160 mm2 | 190 |  |
| CCCCCCCC(=O)N[C@@H](C)C(=O)N[C@H](C(=O)N[C@H](CO)C(=O)N[C@H]1CCNC(=O)[C@H]([C@@H](C)O)NC(=O)[C@H](CCN)NC(=O)[C@H](CCN)NC(=O)[C@H](CC(C)C)NC(=O)[C@H](Cc2ccccc2)NC(=O)[C@H](CCN)NC1=O)[C@@H](C)O | 160 mm2 | 200 |  |
| CCCCCCCCCC(=O)N[C@H](C(=O)N[C@H](CO)C(=O)N[C@H]1CCNC(=O)[C@H]([C@@H](C)O)NC(=O)[C@H](CCN)NC(=O)[C@H](CCN)NC(=O)[C@H](CC(C)C)NC(=O)[C@@H](Cc2ccccc2)NC(=O)[C@H](CCN)NC1=O)[C@@H](C)O (Decanoyl-T[dS][Dab][Dab][dF]L[Dab][Dab]T; lactam 3-C) | 130 mm2 | 150 | MIC (Enterobacter cloacae [3]): 2 µg/mL (≈ 1.81 µM); MIC (Serratia marcescens): > 32 µg/mL; MIC (Enterobacter cloacae [4]): 2 µg/mL (≈ 1.81 µM); MIC (Escherichia coli [5]): 1 µg/mL (≈ 0.906 µM); MIC (Enterobacter cloacae [6]): 2 µg/mL (≈ 1.81 µM); MIC (Acinetobacter baumannii [7]): 2 µg/mL (≈ 1.81 µM); MIC (Candida albicans): > 32 µg/mL; MIC (Escherichia coli [8]): 16 µg/mL (≈ 14.5 µM); MIC (Escherichia coli [9]): 8 µg/mL (≈ 7.24 µM); MIC (Escherichia coli [10]): 2 µg/mL (≈ 1.81 µM); MIC (Klebsiella pneumoniae [11]): 2 µg/mL (≈ 1.81 µM); MIC (Klebsiella oxytoca [12]): 2 µg/mL (≈ 1.81 µM); MIC (Staphylococcus aureus): > 32 µg/mL; MIC (Citrobacter freundii): 2 µg/mL (≈ 1.81 µM); MIC (Klebsiella oxytoca [13]): 2 µg/mL (≈ 1.81 µM); MIC (Acinetobacter baumannii [14]): 4 µg/mL (≈ 3.62 µM); MIC (Pseudomonas aeruginosa): 4 µg/mL (≈ 3.62 µM); MIC (Klebsiella pneumoniae [15]): 4 µg/mL (≈ 3.62 µM); MIC (Escherichia coli [16]): 2 µg/mL (≈ 1.81 µM) |
| CCCCCCCC(=O)N[C@H](C(=O)N[C@@H](CC(N)=O)C(=O)N[C@H]1CCNC(=O)[C@H]([C@@H](C)O)NC(=O)[C@H](CCN)NC(=O)[C@H](CCN)NC(=O)[C@H](CC(C)C)NC(=O)[C@H](Cc2ccccc2)NC(=O)[C@H](CCN)NC1=O)[C@@H](C)O (Octanoyl-TN[Dab][Dab]FL[Dab][Dab]T; lactam 3-C) | 10 mm2 | 180 |  |
| CCCCCCCC(=O)N[C@H](C(=O)N[C@@H](CC)C(=O)N[C@H]1CCNC(=O)[C@H]([C@@H](C)O)NC(=O)[C@H](CCN)NC(=O)[C@H](CC)NC(=O)[C@H](CC(C)C)NC(=O)[C@@H](Cc2ccccc2)NC(=O)[C@H](CCN)NC1=O)[C@@H](C)O (Octanoyl-T[Abu][Dab][Dab][dF]L[Abu][Dab]T; lactam 3-C) | 0 mm2 | 10 |  |
| CCCCCCCC(=O)N[C@H](C(=O)N[C@@H](CC)C(=O)N[C@H]1CCNC(=O)[C@H](CC(C)C)NC(=O)[C@H](CCN)NC(=O)[C@H](CCN)NC(=O)[C@H](CC(C)C)NC(=O)[C@@H](Cc2ccccc2)NC(=O)[C@H](CCN)NC1=O)[C@@H](C)O (Octanoyl-T[Abu][Dab][Dab][dF]L[Dab][Dab]L; lactam 3-C) | 50 mm2 | 180 |  |
| CCCCCCCC(=O)N[C@H](C(=O)N[C@@H](CCN)C(=O)N[C@H]1CCNC(=O)[C@H]([C@@H](C)O)NC(=O)[C@H](CCN)NC(=O)[C@H](CCN)NC(=O)[C@H](CC(C)C)NC(=O)[C@@H](Cc2ccccc2)NC(=O)[C@H](CC)NC1=O)[C@@H](C)O (Octanoyl-T[Dab][Dab][Abu][dF]L[Dab][Dab]T; lactam 3-C) | 0 mm2 | 100 |  |
| CCCCCCCC(=O)N[C@H](C(=O)N[C@@H](CCN)C(=O)N[C@H]1CCNC(=O)[C@H]([C@@H](C)O)NC(=O)[C@H](CCN)NC(=O)[C@H](CC)NC(=O)[C@H](CC(C)C)NC(=O)[C@@H](Cc2ccccc2)NC(=O)[C@H](CCN)NC1=O)[C@@H](C)O (Octanoyl-T[Dab][Dab][Dab][dF]L[Abu][Dab]T; lactam 3-C) | 60 mm2 | 250 |  |
| CCCCCCCC(=O)N[C@H](C(=O)N[C@@H](CCN)C(=O)N[C@H]1CCNC(=O)[C@H]([C@@H](C)O)NC(=O)[C@H](CC)NC(=O)[C@H](CCN)NC(=O)[C@H](CC(C)C)NC(=O)[C@@H](Cc2ccccc2)NC(=O)[C@H](CCN)NC1=O)[C@@H](C)O (Octanoyl-T[Dab][Dab][Dab][dF]L[Dab][Abu]T; lactam 3-C) | 0 mm2 | 170 |  |
| CCCCCCCC(=O)N[C@@H](CCN)C(=O)N[C@H](C(=O)N[C@@H](CCN)C(=O)N[C@H]1CCNC(=O)[C@H]([C@@H](C)O)NC(=O)[C@H](CCN)NC(=O)[C@H](CC)NC(=O)[C@H](CC(C)C)NC(=O)[C@@H](Cc2ccccc2)NC(=O)[C@H](CC)NC1=O)[C@@H](C)O (Octanoyl-[Dab]T[Dab][Dab][Abu][dF]L[Abu][Dab]T; lactam 4-C) | 0 mm2 | 0 |  |
| CCCCCCCC(=O)N[C@@H](CCN)C(=O)N[C@H](C(=O)N[C@@H](CCN)C(=O)N[C@H]1CCNC(=O)[C@H]([C@@H](C)O)NC(=O)[C@H](CC)NC(=O)[C@H](CCN)NC(=O)[C@H](CC(C)C)NC(=O)[C@@H](Cc2ccccc2)NC(=O)[C@H](CC)NC1=O)[C@@H](C)O (Octanoyl-[Dab]T[Dab][Dab][Abu][dF]L[Dab][Abu]T; lactam 4-C) | 0 mm2 | 10 |  |
| CC(C)C[C@@H]1NC(=O)[C@@H](Cc2ccccc2)NC(=O)[C@H](CCN)NC(=O)[C@@H](NC(=O)[C@H](CCN)NC(=O)[C@@H](N)[C@@H](C)O)CCNC(=O)[C@H]([C@@H](C)O)NC(=O)[C@H](CCN)NC(=O)[C@H](CCN)NC1=O [POLYMYXIN B NONAPEPTIDE] (H-T[Dab][Dab][Dab][dF]L[Dab][Dab]T; lactam 3-C) | <=5 mm2 | 143 |  |
| GENTAMICIN |  |  | IC50 [17]: 90.2 µM |
| POLYMYXIN B |  |  | IC50 [17]: 39.3 µM |
